Laboratory results as given in ChEMBL document CHEMBL4715718, “Methyl Protodioscin, a Steroidal Saponin, Inhibits Neointima Formation in Vitro and in Vivo” (J Nat Prod, 2016).
Activity calls are given as the source filed them. The calls are words filed in the database; no cut-off is given here.

Experiments:
[1] = Antiproliferative activity against rat A7r5 cells assessed as reduction in cell viability after 24 hrs by MTT assay; settings: A7R5, 24 h
A7R5 [2] = assay: Induction of cell cycle arrest in rat A7r5 cells assessed as accumulation of cells at G0/G1 phase at 3 to 9 uM after 18 hrs by PI/RNase A staining based flow cytometric analysis; type: functional; settings: dose 3-9 µM
A7R5 [3] = assay: Induction of apoptosis in rat A7r5 cells assessed as effect on Bax protein expression at 3 to 9 uM after 24 hrs by Western blot analysis; type: functional, cell-based; settings: dose 3-9 µM
In short: (§1)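 Bax and Bcl-2 in A7r5 cells are immunoblotted after treatment (3, 6 and 9 μM, 24 h) in culture medium. Lysis in SDS/DTT/Tris buffer pH 6.8 at 95 °C, then SDS-PAGE and PVDF. Bands are given relative to the 10% FBS control, and the Bax/Bcl-2 ratio is computed. Triplicate; one-way ANOVA.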

A7R5 [4] = assay: Induction of apoptosis in rat A7r5 cells assessed as effect on Bcl2 protein expression at 3 to 9 uM after 24 hrs by Western blot analysis; type: functional, cell-based; settings: dose 3-9 µM; in short: as §1
A7R5 [5] = assay: Induction of apoptosis in rat A7r5 cells assessed as effect on Bax/Bcl2 expression ratio at 3 to 9 uM measured after 24 hrs by Western blot analysis; type: functional, cell-based; settings: dose 3-9 µM; in short: as §1
A7R5 [6] = assay: Induction of apoptosis in rat A7r5 cells assessed as change in sub-G1 phase at 3 to 9 uM after 24 hrs by PI/RNase A staining based flow cytometric analysis; type: functional, cell-based; settings: dose 3-9 µM
In short: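 A7r5 cells were plated at 1.0 × 10^5 per 10 cm dish and exposed to graded concentrations in DMEM with 10% FBS. They were trypsinized, fixed in ice-cold 70% ethanol overnight at −20 °C, then stained with PI/Triton X-100/RNase A at 37 °C for at least 30 min in the dark. Sub-G1, G0/G1, S and G2/M fractions were read by FACScan. Control: 10% FBS; n = 3.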

Rattus norvegicus [7] = assay: Inhibition of neointima formation index of injured vessel in rat model of balloon injury induced neointimal hyperplasia at 3 to 6 uM administered as extravascular treatment and measured after 2 weeks by hematoxylin and eosin Y staining based histopathological analysis; type: functional; settings: dose 3-6 µM
In short: (§2)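 Male rats (3–4 months, 300–350 g) were randomized into four groups: sham, balloon injury + PBS, and balloon injury + 3 μM or 6 μM compound. PBS or compound was given extravascularly in ice-cold 30% (w/v) pluronic F-127 gel. Arterial sections 5–10 μm thick (6 per block) were stained with hematoxylin and eosin Y. Intima, media and lumen areas and the intima/media ratio were measured by image analysis.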

Rattus norvegicus [8] = assay: Reduction in ADAM15 protein expression in VSMCs and injured arteries in rat model of balloon injury induced neointimal hyperplasia at 3 to 6 uM administered as extravascular treatment and measured after 2 weeks by Western blot analysis; type: functional; settings: dose 3-6 µM
[9] = target: T1, Disintegrin and metalloproteinase domain-containing protein 15 (Rattus norvegicus) (UniProt Q9QYV0); assay: Inhibition of ADAM15-mediated FAK phosphorylation in rat A7r5 cells at 3 to 9 uM after 24 hrs by western blot analysis; type: cell-based; settings: dose 3-9 µM
T1 sequence (whole entry): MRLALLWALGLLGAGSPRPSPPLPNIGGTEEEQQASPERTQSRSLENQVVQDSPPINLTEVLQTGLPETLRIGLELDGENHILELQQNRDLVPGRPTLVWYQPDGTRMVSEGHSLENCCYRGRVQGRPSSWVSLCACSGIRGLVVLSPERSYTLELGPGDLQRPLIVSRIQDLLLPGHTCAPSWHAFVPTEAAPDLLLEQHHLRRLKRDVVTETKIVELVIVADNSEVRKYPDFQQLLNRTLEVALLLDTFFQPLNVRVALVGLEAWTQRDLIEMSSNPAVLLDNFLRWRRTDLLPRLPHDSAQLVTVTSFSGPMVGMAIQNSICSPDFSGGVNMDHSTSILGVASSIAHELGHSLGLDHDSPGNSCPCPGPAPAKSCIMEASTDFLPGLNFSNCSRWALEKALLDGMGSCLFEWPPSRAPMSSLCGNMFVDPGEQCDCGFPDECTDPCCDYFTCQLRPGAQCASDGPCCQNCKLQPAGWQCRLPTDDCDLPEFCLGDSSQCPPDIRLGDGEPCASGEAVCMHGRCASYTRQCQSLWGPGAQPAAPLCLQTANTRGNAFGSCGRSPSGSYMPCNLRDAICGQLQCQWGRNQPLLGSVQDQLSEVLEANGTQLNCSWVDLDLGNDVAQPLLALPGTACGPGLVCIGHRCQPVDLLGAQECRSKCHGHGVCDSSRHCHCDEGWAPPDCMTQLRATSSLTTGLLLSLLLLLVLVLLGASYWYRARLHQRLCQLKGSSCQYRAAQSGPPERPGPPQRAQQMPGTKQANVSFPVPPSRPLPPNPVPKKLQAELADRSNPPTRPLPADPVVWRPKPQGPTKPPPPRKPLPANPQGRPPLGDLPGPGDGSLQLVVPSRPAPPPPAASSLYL
In short: (§3)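 A7r5 rat aortic smooth muscle cells (DMEM, 10% FBS, 37 °C, 5% CO2) treated with 3, 6 or 9 μM in culture medium for 24 h. Lysed in 2% SDS/50 mM DTT/62.5 mM Tris-HCl pH 6.8 at 95 °C for 5 min. SDS-PAGE, PVDF transfer, 5% milk block, HRP secondary. Band expressed as % of control; mean ± SD, n = 3, one-way ANOVA.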

A7R5 [10] = assay: Down regulation of ERK2 expression in rat A7r5 cells at 3 to 9 uM after 24 hrs by Western blot analysis; type: functional, cell-based; settings: dose 3-9 µM; in short: as §3
A7R5 [11] = assay: Down regulation of AKT expression in rat A7r5 cells at 3 to 9 uM after 24 hrs by Western blot analysis; type: functional, cell-based; settings: dose 3-9 µM; in short: as §3
A7R5 [12] = assay: Down regulation of ADAM15 protein translational level in rat A7r5 cells at 9 uM after 24 hrs by Western blot analysis; type: functional, cell-based; in short: as §3
A7R5 [13] = assay: Down regulation of FAK expression in rat A7r5 cells at 3 to 9 uM after 24 hrs by Western blot analysis; type: functional, cell-based; settings: dose 3-9 µM; in short: as §3
A7R5 [14] = assay: Down regulation of PI3K expression in rat A7r5 cells at 3 to 9 uM after 24 hrs by Western blot analysis; type: functional, cell-based; settings: dose 3-9 µM; in short: as §3
A7R5 [15] = assay: Down regulation of ERK1 expression in rat A7r5 cells at 3 to 9 uM after 24 hrs by Western blot analysis; type: functional, cell-based; settings: dose 3-9 µM; in short: as §3
A7R5 [16] = assay: Inhibition of cell migration in rat A7r5 cells at 6 to 9 uM after 16 hrs by crystal violet staining based transwell assay; type: functional; settings: dose 6-9 µM
In short: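 Transwell, 8 μm pore: 1.2 × 10^4 A7r5 cells in the upper chamber attach for 2 h. The upper chamber then receives serum-free medium with compound, and the lower chamber 10% FBS medium with compound, for 16 h at 37 °C. Cells are fixed in formaldehyde, stained with crystal violet and counted in five random fields. Migration is given as % of control cell number.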

A7R5 [17] = assay: Inhibition of cell migration in rat A7r5 cells at 9 uM after 18 hrs by scratch wound healing assay; type: functional, cell-based
A7R5 [18] = assay: Down regulation of MMP-2 expression in rat A7r5 cells at 3 to 9 uM after 24 hrs by Western blot analysis; type: functional, cell-based; settings: dose 3-9 µM; in short: as §3
A7R5 [19] = assay: Down regulation of MMP-9 expression in rat A7r5 cells at 3 to 9 uM after 24 hrs by Western blot analysis; type: functional, cell-based; settings: dose 3-9 µM; in short: as §3
[20] = target: T1, Disintegrin and metalloproteinase domain-containing protein 15 (Rattus norvegicus); assay: Inhibition of ADAM15-mediated MMP-9 activity in rat A7r5 cells at 6 uM after 24 hrs by gelatin zymography; type: cell-based
In short: (§4)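 Conditioned medium came from A7r5 cells (1.0 × 10^5 per 10 cm dish) held 24 h with the compound in DMEM/10% FBS. It ran under nonreducing conditions on 10% SDS-PAGE with 0.1% gelatin. Gels were washed in 2.5% Triton X-100 for 1 h, developed at 37 °C in pH 8.0 Tris/10 mM CaCl2 buffer, then Coomassie stained and destained. Clear bands were quantified as % of control; n = 3.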

[21] = target: T1, Disintegrin and metalloproteinase domain-containing protein 15 (Rattus norvegicus); assay: Inhibition of ADAM15-mediated MMP-9 activity in rat A7r5 cells at 9 uM after 24 hrs by gelatin zymography; type: cell-based; in short: as §4
[22] = target: T1, Disintegrin and metalloproteinase domain-containing protein 15 (Rattus norvegicus); assay: Inhibition of ADAM15-mediated PI3K phosphorylation in rat A7r5 cells at 3 to 9 uM after 24 hrs by western blot analysis; type: cell-based; settings: dose 3-9 µM; in short: as §3
[23] = target: T1, Disintegrin and metalloproteinase domain-containing protein 15 (Rattus norvegicus); assay: Inhibition of ADAM15-mediated AKT phosphorylation in rat A7r5 cells at 3 to 9 uM after 24 hrs by western blot analysis; type: cell-based; settings: dose 3-9 µM; in short: as §3
[24] = target: T1, Disintegrin and metalloproteinase domain-containing protein 15 (Rattus norvegicus); assay: Inhibition of ADAM15-mediated ERK phosphorylation in rat A7r5 cells at 3 to 9 uM after 24 hrs by western blot analysis; type: cell-based; settings: dose 3-9 µM; in short: as §3
[25] = (§5) Inhibition of neointima formation of injured vessel in rat model of balloon injury induced neointimal hyperplasia assessed as area of intima at 3 uM administered as extravascular treatment and measured after 2 weeks by hematoxylin and eosin Y staining based histopathological analysis (reference value: 3346.4 +/-556.7 um2); type: functional; in short: as §2
[26] = as §5, with “of media” for “of intima”, “value: 1462.7 +/-393.9” for “value: 3346.4 +/-556.7”; type: functional; in short: as §2
[27] = as §5, with “of lumen” for “of intima”, “value: 6809.1 +/-820.8” for “value: 3346.4 +/-556.7”; type: functional; in short: as §2
[28] = (§6) Inhibition of neointima formation of injured vessel in rat model of balloon injury induced neointimal hyperplasia assessed as ratio of area of intima-to-media at 3 uM administered as extravascular treatment and measured after 2 weeks by hematoxylin and eosin Y staining based histopathological analysis (reference value: 1.98 +/-0.36); type: functional; in short: as §2
[29] = as §5, with “at 6” for “at 3”; type: functional; in short: as §2
[30] = as §5, with “of media” for “of intima”, “at 6” for “at 3”, “value: 1462.7 +/-393.9” for “value: 3346.4 +/-556.7”; type: functional; in short: as §2
[31] = as §5, with “of lumen” for “of intima”, “at 6” for “at 3”, “value: 6809.1 +/-820.8” for “value: 3346.4 +/-556.7”; type: functional; in short: as §2
[32] = as §6, with “at 6” for “at 3”; type: functional; in short: as §2

With CO[C@]1(CC[C@@H](C)CO[C@@H]2O[C@H](CO)[C@@H](O)[C@H](O)[C@H]2O)O[C@H]2C[C@H]3[C@@H]4CC=C5C[C@@H](O[C@@H]6O[C@H](CO)[C@@H](O[C@@H]7O[C@@H](C)[C@H](O)[C@@H](O)[C@H]7O)[C@H](O)[C@H]6O[C@@H]6O[C@@H](C)[C@H](O)[C@@H](O)[C@H]6O)CC[C@]5(C)[C@H]4CC[C@]3(C)[C@H]2[C@@H]1C [METHYLPROTODIOSCIN] the IC50 [1] was 9 µM, the Activity (A7R5 [2]) was “Active” and the Activity (A7R5 [3]) was “inactive”. For the same molecule, the Activity (A7R5 [4]) was “inactive”, the Activity (A7R5 [5]) was “inactive” and the Activity (A7R5 [6]) was “inactive”. For the same molecule, the inhibition (Rattus norvegicus [7]) was “Active”, the inhibition (Rattus norvegicus [8]) was “Active” and the inhibition [9] was “Active”. For the same molecule, the inhibition (A7R5 [10]) was “Active”, the inhibition (A7R5 [11]) was “Active” and the inhibition (A7R5 [12]) was “Active”. The inhibition (A7R5 [13]) was “Active”, the inhibition (A7R5 [14]) was “Active” and the inhibition (A7R5 [15]) was “Active”. For the same molecule, the inhibition (A7R5 [16]) was “Active”, the inhibition (A7R5 [17]) was “Active” and the inhibition (A7R5 [18]) was “Active”. The inhibition (A7R5 [19]) was “Active”, the inhibition [20] was “Active” and the inhibition [21] was “Active”. For the same molecule, the inhibition [22] was “Active”, the inhibition [23] was “Active” and the inhibition [24] was “Active”. For the same molecule, the Activity [25] was 1828.4 um2, the Activity [26] was 1902 um2 and the Activity [27] was 4730.4 um2. It also gave a Ratio [28] of 0.92, an Activity [29] of 912.4 um2 and an Activity [30] of 1164.2 um2. The Activity [31] was 3076.6 um2 and the Ratio [32] was 0.34.
